From ChEMBL document CHEMBL4004786, “Nanomolar Antimalarial Agents against Chloroquine-Resistant Plasmodium falciparum from Medicinal Plants and Their Structure-Activity Relationships” (J Nat Prod, 2017)

Key:
[1] = Selectivity index, ratio of IC50 for human WI38 cells to IC50 for chloroquine-resistant Plasmodium falciparum Dd2; assay type: toxicity; conditions: read-out: Ratio IC50
Plasmodium falciparum = assay: Antimalarial activity against chloroquine-resistant Plasmodium falciparum Dd2 assessed as parasite growth inhibition after 72 hrs by SYBR Green 1 assay; assay type: functional; conditions: Dd2, 72 h
Procedure, shortened: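 Viability was read by SYBR Green I DNA quantitation and normalized to DMSO-treated untreated controls. IC50 came from nonlinear regression, averaging at least three independent experiments run in triplicate, with standard deviations.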

WI-38 = assay: Cytotoxicity against human WI38 cells after 24 hrs by resazurin assay; conditions: WI-38, 24 h

C/C=C(\C)C(=O)OC[C@]1(O)[C@H]2C[C@H]2[C@]2(C)[C@@H]3CC4=C5[C@H](/C(=C(/C)C(=O)OC)C(=O)[C@H](O)[C@@]5(C)[C@@H]5C[C@H]45)[C@@]34OC(=O)C(COC(C)=O)=C4C[C@@H]12
selectivity ratio [1]: 12
IC50 (Plasmodium falciparum): 13 nM
IC50 (WI-38): 160 nM

COC(=O)CCC(=O)OCC1=C2C[C@H]3[C@](O)(COC(=O)/C=C(\C)CO)[C@H]4C[C@H]4[C@]3(C)[C@@H]3CC4=C5[C@H](/C(=C(\C)C(=O)OC)C(=O)[C@H](O)[C@@]5(C)[C@@H]5C[C@H]45)[C@]23OC1=O
selectivity ratio [1]: 4900
IC50 (Plasmodium falciparum): 1.1 nM
IC50 (WI-38): 5390 nM

C/C=C(\C)C(=O)OC[C@]1(O)[C@H]2CC3=C(CO)C(=O)O[C@@]34[C@@H]3C5=C(C[C@H]4[C@@]2(C)[C@@H]2C[C@@H]21)[C@H]1C[C@H]1[C@]5(C)[C@@H](O)C(=O)/C3=C(\C)C(=O)OC
selectivity ratio [1]: 37
IC50 (Plasmodium falciparum): 21 nM
IC50 (WI-38): 770 nM

COC(=O)/C(C)=C1\C(=O)[C@H](O)[C@]2(C)C3=C(C[C@@H]4[C@]5(OC(=O)C(C)=C5C[C@H]5[C@](O)(COC(=O)/C=C(\C)CO)[C@H]6C[C@H]6[C@]45C)[C@H]31)[C@H]1C[C@H]12
selectivity ratio [1]: 46
IC50 (Plasmodium falciparum): 96 nM
IC50 (WI-38): 4450 nM

COC(=O)/C(C)=C1\C(=O)[C@H](O)[C@]2(C)C3=C(C[C@@H]4[C@]5(OC(=O)C(COC(=O)C[C@H](O)C(=O)OC)=C5C[C@H]5[C@](O)(COC(=O)/C(C)=C/CO)[C@H]6C[C@H]6[C@]45C)[C@H]31)[C@H]1C[C@H]12
selectivity ratio [1]: 561
IC50 (Plasmodium falciparum): 7.2 nM
IC50 (WI-38): 4040 nM

COC(=O)/C(C)=C1\C(=O)[C@H](O)[C@]2(C)C3=C(C[C@@H]4[C@]5(OC(=O)C(CO)=C5C[C@H]5[C@](O)(COC(C)=O)[C@H]6C[C@H]6[C@]45C)[C@H]31)[C@H]1C[C@H]12
selectivity ratio [1]: 100
IC50 (Plasmodium falciparum): 100 nM
IC50 (WI-38): 10000 nM

COC(=O)/C(C)=C1/C(=O)[C@H](O)[C@]2(C)C3=C(C[C@@H]4[C@]5(OC(=O)C6=C5C[C@H]5[C@](O)(COC(=O)/C=C(\C)COC(=O)CCC(=O)OC6)[C@H]6C[C@H]6[C@]45C)[C@H]31)[C@H]1C[C@H]12
selectivity ratio [1]: 27
IC50 (Plasmodium falciparum): 46 nM
IC50 (WI-38): 1240 nM

C=C1C(=O)O[C@]23C4=C5C(=O)[C@H](O)[C@]6(C)C4=C(C[C@H]2[C@]2(C)C(C[C@]13[C@]5(C)C(=O)OC)[C@](O)(COC(=O)/C(C)=C/COC(=O)CCC(=O)OC)[C@H]1C[C@H]12)[C@H]1C[C@H]16 (stereo not given in full)
selectivity ratio [1]: 157
IC50 (Plasmodium falciparum): 99 nM
IC50 (WI-38): 15500 nM

COC(=O)/C(C)=C1\C(=O)[C@H](O)[C@]2(C)C3=C(C[C@@H]4[C@]5(OC(=O)C6=C5C[C@H]5[C@](O)(COC(=O)/C(C)=C/COC(=O)CCC(=O)OC6)[C@H]6C[C@H]6[C@]45C)[C@H]31)[C@H]1C[C@H]12 [SHIZUKAOL B]
selectivity ratio [1]: 619
IC50 (Plasmodium falciparum): 27 nM
IC50 (WI-38): 16700 nM

COC(=O)/C(C)=C1\C(=O)[C@H](O)[C@]2(C)C3=C(C[C@@H]4[C@]5(OC(=O)C6=C5C[C@H]5[C@](O)(COC(=O)/C=C(\C)COC(=O)CCC(=O)OC6)[C@H]6C[C@H]6[C@]45C)[C@H]31)[C@H]1C[C@H]12 [SHIZUKAOL F]
selectivity ratio [1]: 21
IC50 (Plasmodium falciparum): 11 nM
IC50 (WI-38): 230 nM
